Data from ChEMBL document CHEMBL1126221, “Antimitotic agents: structure-activity studies with some pyridine derivatives” (J Med Chem, 1992).

Tests used:
[1] = Compound's concentration required to inhibit proliferation of cultured KB cells to 50% growth during 48 hours.; assay type: functional, cell-based; details: Homo sapiens
L1210 [2] = assay: Concentration required to inhibit proliferation of cultured lymphoid leukemia L1210 cells to 50% growth over 48 hours; assay type: functional, cell-based; details: Mus musculus, L1210, 48 h
Method in brief: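 Cultured lymphoid leukemia L1210 cells were exposed to agent for 48 h. IC50 is the micromolar concentration that holds proliferation to 50% growth.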

P388 [3] = assay: Compound was evaluated for antitumor activity against mice implanted with lymphatic leukemia P388 cells (10e6 tumor cells) after intraperitoneal administration of 100 mg/kg per injection (1-5 days); assay type: functional; details: Mus musculus, P388, ip
Method in brief: (§1)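 Mice implanted ip with 10⁶ lymphocytic leukemia P388 cells; drug given ip on days 1-5. Read-out is % increase in life span (% ILS) versus untreated controls, reported at the highest nontoxic dose tested.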

P388 [4] = assay: Compound was evaluated for antitumor activity against mice implanted with lymphatic leukemia P388 cells (10e6 tumor cells) after intraperitoneal administration of 200 mg/kg per injection (1-5 days); assay type: functional; details: Mus musculus, P388, ip; method in brief: as §1
P388 [5] = assay: Compound was evaluated for antitumor activity against mice implanted with lymphatic leukemia P388 cells (10e6 tumor cells) after intraperitoneal administration of 50 mg/kg per injection (1-5 days); assay type: functional; details: Mus musculus, P388, ip; method in brief: as §1
HEp-2 = assay: Compound's concentration required to inhibit proliferation of cultured HEP-2 cells to 50% growth during 48 hours.; assay type: functional, cell-based; details: Homo sapiens, HEp-2, 48 h
L1210 [6] = assay: Compound was evaluated for antitumor activity against mice implanted with lymphatic leukemia L1210 cells (10e6 tumor cells) after intraperitoneal administration of 200 mg/kg per injection (1-15 days); details: Mus musculus, L1210, ip
P388 [7] = assay: Compound was evaluated for antitumor activity against mice implanted with lymphatic leukemia P388 cells (10e6 tumor cells) after intraperitoneal administration of 2 mg/kg per injection (1-5 days); assay type: functional; details: Mus musculus, P388, ip; method in brief: as §1
L1210 [8] = assay: Effect on the mitosis of cultured L1210 cells measured in metaphase at 12 hours and 0 uM concentration; assay type: functional, Mus musculus
Method in brief: (§2)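 Cultured L1210 cells were exposed for 12 h to 0, 3, 10, 30, 50 or 100 μM agent. Read-out was the percentage of cells in metaphase.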

L1210 [9] = assay: Effect on the mitosis of cultured L1210 cells measured in metaphase at 12 hours and 10 uM concentration; assay type: functional, Mus musculus; method in brief: as §2
L1210 [10] = assay: Effect on the mitosis of cultured L1210 cells measured in metaphase at 12 hours and 100 uM concentration; assay type: functional, Mus musculus; method in brief: as §2
L1210 [11] = assay: Effect on the mitosis of cultured L1210 cells measured in metaphase at 12 hours and 3 uM concentration; assay type: functional, Mus musculus; method in brief: as §2
L1210 [12] = assay: Effect on the mitosis of cultured L1210 cells measured in metaphase at 12 hours and 50 uM concentration; assay type: functional, Mus musculus; method in brief: as §2
L1210 [13] = assay: Effect on the mitosis of cultured L1210 cells measured in metaphase at 12 hours and 30 uM concentration; assay type: functional, Mus musculus; method in brief: as §2

Row | IC50 (L1210 [2]) [µM] | SMILES | also measured
1 |  | CCOC(=O)Nc1cc(NCCc2ccccc2)c([N+](=O)[O-])c(N)n1 | IC50 [1]: > 100 µM
2 | 54 | CCCCC(=O)C(C)Nc1cc(NC(=O)OCC)nc(N)c1[N+](=O)[O-] (stereo unspecified) | 
3 | 69 | CCOC(=O)Nc1cc(NC(C)C(=O)c2ccc3c(c2)OCO3)c([N+](=O)[O-])c(N)n1 (stereo unspecified) | 
4 | 31 | CCCCC(Nc1cc(NC(=O)OCC)nc(N)c1[N+](=O)[O-])C(C)=O (stereo unspecified) | 
5 | 24 | CCOC(=O)Nc1cc(N[C@@H](C)C(=O)c2ccc(O)cc2)c([N+](=O)[O-])c(N)n1 | 
6 |  | CCOC(=O)Nc1cc(NC(c2ccccc2)c2ccccc2)c(N)c(N)n1 | IC50 (HEp-2): 0.26 µM; ILS at 200 mg/kg (L1210 [6]): 0%
7 |  | CC[C@]1(O)C[C@H]2CN(CCc3c([nH]c4ccccc34)[C@@](C(=O)OC)(c3cc4c(cc3OC)N(C=O)[C@H]3[C@@](O)(C(=O)OC)[C@H](OC(C)=O)[C@]5(CC)C=CCN6CC[C@]43[C@@H]65)C2)C1 [VINCRISTINE] | ILS at 2 mg/kg (P388 [7]): 85%
8 | > 100 | CCOC(=O)Nc1cc(NN(C)C(=N)c2ccccc2)c([N+](=O)[O-])c(N)n1 | 
9 | > 100 | COc1ccc(/C(=N/O)C(C)N)cc1 (stereo unspecified) | 
10 | 12 | CCOC(=O)Nc1cc(NC(C)C(O)c2ccc(O)cc2)c([N+](=O)[O-])c(N)n1 (stereo unspecified) | 
11 | 53 | CCOC(=O)Nc1cc(NC(C)C(O)Cc2ccccc2)c([N+](=O)[O-])c(N)n1 (stereo unspecified) | 
12 | 55 | CCOC(=O)Nc1cc(NC(C)C(O)COc2ccccc2)c([N+](=O)[O-])c(N)n1 (stereo unspecified) | 
13 | 44 | CCOC(=O)Nc1cc(N[C@H](C)C(=O)c2ccc(O)cc2)c([N+](=O)[O-])c(N)n1 | 

Row | SMILES | IC50 (L1210 [2]) [µM] | also measured
14 | CCOC(=O)Nc1cc(N[C@@H](C)[C@H](O)c2ccc(O)cc2)c(N)c(N)n1 | 0.62 | ILS at 100 mg/kg (P388 [3]): 58%
15 | CCOC(=O)Nc1cc(N[C@H](C)C(=O)c2ccccc2)c([N+](=O)[O-])c(N)n1 | 24 | ILS at 200 mg/kg (P388 [4]): 0%
16 | CCOC(=O)Nc1cc(N[C@@H](C)[C@H](O)c2ccccc2)c(N)c(N)n1 | 1.3 | ILS at 50 mg/kg (P388 [5]): 36%
17 | CCOC(=O)Nc1cc(NC(C)C(=O)Cc2ccccc2)c([N+](=O)[O-])c(N)n1 (stereo unspecified) | 10 | ILS at 200 mg/kg (P388 [4]): 10%
18 | CCOC(=O)Nc1cc(N[C@H](C)[C@@H](O)c2ccc(O)cc2)c(N)c(N)n1 | 51 | ILS at 200 mg/kg (P388 [4]): 0%
19 | CCOC(=O)Nc1cc(NC(C)/C(=N/O)c2cccc([N+](=O)[O-])c2)c([N+](=O)[O-])c(N)n1 (stereo unspecified) | 32 | Cells in metaphase (L1210 [8]): 2%; Cells in metaphase (L1210 [9]): 2%; Cells in metaphase (L1210 [10]): 1%; Cells in metaphase (L1210 [11]): 4%; Cells in metaphase (L1210 [12]): 6%; ILS at 100 mg/kg (P388 [3]): 25%; Cells in metaphase (L1210 [13]): 2%
20 | CCOC(=O)Nc1cc(N[C@@H](C)/C(=N/O)c2ccc(O)cc2)c([N+](=O)[O-])c(N)n1 | 6.7 | ILS at 2 mg/kg (P388 [7]): 90%
21 | CCOC(=O)Nc1cc(NC(C)C(=O)c2ccc(O)cc2)c([N+](=O)[O-])c(N)n1 (stereo unspecified) | 1.2 | ILS at 100 mg/kg (P388 [3]): 71%
